From ChEMBL document CHEMBL3616394 (Eur J Med Chem, 2015) come the findings set out here.

In general, pKi refers to the negative decadic logarithm of the Ki, by convention in mol/L. Low values mean a high Ki, high ones a low Ki. Usually Kd stands for the constant that tells how readily two partners part at equilibrium. Lower therefore signals tighter binding. The term pKd denotes the Kd on a negative log10 scale, so that one unit is a factor of ten. One may read the EC50 as the concentration at which the effect is half-maximal. Read a low EC50 as greater potency. Usually IC50 stands for the concentration at which inhibition is half-maximal.

Molecules are shown by their SMILES. The source made the active and inactive calls. The rule behind the calls is not given here.

Assay [1] addresses Neuronal acetylcholine receptor; alpha3/beta4 (Rattus norvegicus, UniProt P04757+P12392). Briefly: Displacement of [3H]epibatidine from rat alpha3beta4 nACHR expressed in HEK293 cells after 4 hrs by scintillation counting assay. The assay is classed as cell-based. The conditions noted are these: for pKi: hek293. Background: Displacement assays read how much labelled ligand stays bound in the presence of the test substance.

Assay [2] has as its target T1, Neuronal acetylcholine receptor; alpha3/beta4 (Rattus norvegicus) (UniProt P04757+P12392). Kind of assay: Agonist activity at recombinant rat alpha3beta4 nAChR expressed in HEK293 cells at 300 uM after 30 min by FLIPR potential blue assay. Type of assay: cell-based. In short, it runs like this: (§1)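 Stable rat α3β4 HEK293 cells were loaded with FMP dye (0.5 mg/ml) in Krebs-HEPES buffer, pH 7.4, for 30 min at 37 °C. For antagonist runs, the test compound was included in the dye buffer and EC70-EC80 ACh was then added. Fluorescence was read at ex 525/em 565 nm, 20 s before and 70 s after ligand addition, and ΔFU taken. Runs were done in duplicate, at least three times.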

The target of assay [3] is Neuronal acetylcholine receptor; alpha4/beta4 (Rattus norvegicus, UniProt P09483+P12392). Briefly: Displacement of [3H]epibatidine from rat alpha4beta4 nACHR expressed in HEK293 cells after 4 hrs by scintillation counting assay. The assay is classed as cell-based. The conditions noted are these: for pKi: hek293.
Sequence of Neuronal acetylcholine receptor; alpha4/beta4 (P09483 whole entry): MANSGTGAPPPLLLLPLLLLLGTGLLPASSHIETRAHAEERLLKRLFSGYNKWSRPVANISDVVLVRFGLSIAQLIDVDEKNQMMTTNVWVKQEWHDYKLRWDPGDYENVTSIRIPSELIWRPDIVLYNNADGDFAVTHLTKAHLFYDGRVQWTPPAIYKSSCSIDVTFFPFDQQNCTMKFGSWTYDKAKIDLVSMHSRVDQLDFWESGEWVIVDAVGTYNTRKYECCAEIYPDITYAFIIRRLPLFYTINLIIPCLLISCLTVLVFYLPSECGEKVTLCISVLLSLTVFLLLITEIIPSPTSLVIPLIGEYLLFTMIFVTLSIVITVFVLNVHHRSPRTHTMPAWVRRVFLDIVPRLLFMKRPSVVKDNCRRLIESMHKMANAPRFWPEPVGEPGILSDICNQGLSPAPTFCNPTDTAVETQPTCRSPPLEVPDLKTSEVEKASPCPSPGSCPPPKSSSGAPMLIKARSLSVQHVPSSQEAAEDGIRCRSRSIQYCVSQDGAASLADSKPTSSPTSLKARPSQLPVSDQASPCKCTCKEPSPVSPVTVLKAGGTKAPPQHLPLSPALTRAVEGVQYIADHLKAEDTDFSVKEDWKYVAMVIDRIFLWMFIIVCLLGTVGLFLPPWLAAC
Sequence of Neuronal acetylcholine receptor; alpha4/beta4 (P12392 whole entry): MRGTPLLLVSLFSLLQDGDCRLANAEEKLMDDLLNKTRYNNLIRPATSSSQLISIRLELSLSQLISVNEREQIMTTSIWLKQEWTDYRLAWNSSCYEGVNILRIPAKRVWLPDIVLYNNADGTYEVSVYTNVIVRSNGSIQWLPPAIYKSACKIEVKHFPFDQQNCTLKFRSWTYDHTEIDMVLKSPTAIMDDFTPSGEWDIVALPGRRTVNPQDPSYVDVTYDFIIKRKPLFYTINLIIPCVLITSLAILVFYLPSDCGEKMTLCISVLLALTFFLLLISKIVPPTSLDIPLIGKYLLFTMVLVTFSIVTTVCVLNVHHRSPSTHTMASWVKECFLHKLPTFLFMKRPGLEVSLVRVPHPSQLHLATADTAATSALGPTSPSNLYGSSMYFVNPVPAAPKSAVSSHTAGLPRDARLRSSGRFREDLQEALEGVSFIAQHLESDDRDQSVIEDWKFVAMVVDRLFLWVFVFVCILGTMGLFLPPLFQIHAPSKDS
Assay [4] concerns the target T2, Neuronal acetylcholine receptor subunit alpha-4/beta-2 (Mus musculus) (UniProt Q9ERK7+O70174). Kind of assay: Agonist activity at recombinant mouse alpha4beta2 nAChR expressed in HEK293 cells at >=100 uM after 30 min by FLIPR potential blue assay. Type of assay: cell-based. In short, it runs like this:
(§2)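 FLIPR membrane potential (FMP) dye assay on α4β2-HEK293T cells. Cells were washed in Krebs buffer (pH 7.4) and loaded with dye (0.5 mg/ml) for 30 min at 37 °C. Emission at 565 nm with excitation at 525 nm was read 20 s before and 70 s after ligand addition. Response was the ΔFU between maximal levels. Duplicate wells, at least three experiments.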

The target in assay [5] is T3, Neuronal acetylcholine receptor; alpha4/beta2 (Rattus norvegicus, UniProt P09483+P12390). Kind of assay: Displacement of [3H]epibatidine from rat alpha4beta2 nAChR expressed in HEK293 cells after 4 hrs by scintillation counting assay. Type of assay: cell-based.
T3 sequence (P09483 whole entry): as the sequence (P09483 whole entry) above
T3 sequence (P12390 whole entry): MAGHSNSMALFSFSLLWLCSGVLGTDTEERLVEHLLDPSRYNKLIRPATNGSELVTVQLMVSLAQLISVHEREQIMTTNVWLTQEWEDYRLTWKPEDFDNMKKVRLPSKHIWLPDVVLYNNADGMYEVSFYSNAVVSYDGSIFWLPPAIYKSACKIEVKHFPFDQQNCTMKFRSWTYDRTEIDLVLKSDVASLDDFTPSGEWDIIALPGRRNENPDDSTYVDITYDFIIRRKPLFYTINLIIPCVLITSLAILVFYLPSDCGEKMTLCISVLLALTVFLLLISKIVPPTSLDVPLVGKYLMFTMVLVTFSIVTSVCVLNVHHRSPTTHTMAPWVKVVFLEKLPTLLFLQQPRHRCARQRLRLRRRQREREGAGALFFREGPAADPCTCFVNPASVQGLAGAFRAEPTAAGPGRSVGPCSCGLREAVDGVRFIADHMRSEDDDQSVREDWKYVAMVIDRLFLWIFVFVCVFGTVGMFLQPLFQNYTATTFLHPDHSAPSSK
A short description of assay [6]: Binding affinity to Aplysia californica AChBP after 300 seconds by SPR biosensor analysis.
Assay [7] concerns the target T3, Neuronal acetylcholine receptor; alpha4/beta2. Briefly: Agonist activity at rat (alpha4)2(beta2)3 nAChR expressed in Xenopus oocyte by two electrode voltage-clamp electrophysiology assay. In a few lines:
(§3)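 Xenopus laevis oocytes were injected with about 25 ng total cRNA for rat α4 and β2. The α4:β2 ratio was 1:4 for (α4)2(β2)3 and 10:1 for (α4)3(β2)2. Oocytes were kept at 15-18 °C and recorded 2-5 days later, clamped at -60 mV. Peak currents were taken across 10 nM-10 mM agonist, with 10 min washes between applications. Currents were normalised on the same oocyte to ACh, 300 µM at (α4)2(β2)3 and 1 mM at (α4)3(β2)2.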

Assay [8] has as its target Neuronal acetylcholine receptor; alpha4/beta2 (Rattus norvegicus) (UniProt P09483+P12390). Briefly: Agonist activity at rat (alpha4)3(beta2)2 nAChR expressed in Xenopus oocyte by two electrode voltage-clamp electrophysiology assay relative to acetylcholine. In short, it runs like this:
as §3
(In general: In two-electrode clamp one electrode senses voltage and the other passes current.)

The target of assay [9] is T3, Neuronal acetylcholine receptor; alpha4/beta2. Kind of assay: Agonist activity at rat (alpha4)3(beta2)2 nAChR expressed in Xenopus oocyte by two electrode voltage-clamp electrophysiology assay. In a few lines:
as §3

Assay [10] shares this target. Briefly: Displacement of [3H]epibatidine from rat alpha4beta2 nAChR expressed in HEK293 cells after 4 hr by scintillation counting assay.
The target in assay [11] is T1, Neuronal acetylcholine receptor; alpha3/beta4 (Rattus norvegicus). Kind of assay: Antagonist activity at recombinant rat alpha3beta4 nAChR expressed in HEK293 cells assessed as inhibition of acetylcholine-induced effect at >=100 uM after 30 min by FLIPR potential blue assay. Type of assay: cell-based. In short, it runs like this:
as §1

The target of assay [12] is Neuronal acetylcholine receptor subunit alpha-4/beta-2 (Mus musculus, UniProt O70174+Q9ERK7). Kind of assay: Antagonist activity at recombinant mouse alpha4beta2 nAChR expressed in HEK293 cells assessed as inhibition of acetylcholine-induced effect after 30 min by FLIPR potential blue assay. Type of assay: cell-based. In short, it runs like this:
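FMP dye assay on α4β2-HEK293T cells. Antagonist was dissolved in the dye-loading Krebs buffer (pH 7.4) and preincubated 30 min at 37 °C. EC70–EC80 ACh was then added as final agonist. 565 nm emission was read before and after addition, and inhibition curves were built from ΔFU at eight concentrations. IC50 fitted; duplicate, at least three experiments.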

For assay [13], the target named is T2, Neuronal acetylcholine receptor subunit alpha-4/beta-2 (Mus musculus). Briefly: Agonist activity at recombinant mouse alpha4beta2 nAChR expressed in HEK293 cells at >=30 uM after 30 min by FLIPR potential blue assay. The assay is classed as cell-based. In a few lines:
as §2

For assay [14] the target is unchanged. Kind of assay: Agonist activity at recombinant mouse alpha4beta2 nAChR expressed in HEK293 cells at 300 uM after 30 min by FLIPR potential blue assay. Type of assay: cell-based. In a few lines:
as §2

Sequence of Neuronal acetylcholine receptor; alpha3/beta4 (P04757 whole entry): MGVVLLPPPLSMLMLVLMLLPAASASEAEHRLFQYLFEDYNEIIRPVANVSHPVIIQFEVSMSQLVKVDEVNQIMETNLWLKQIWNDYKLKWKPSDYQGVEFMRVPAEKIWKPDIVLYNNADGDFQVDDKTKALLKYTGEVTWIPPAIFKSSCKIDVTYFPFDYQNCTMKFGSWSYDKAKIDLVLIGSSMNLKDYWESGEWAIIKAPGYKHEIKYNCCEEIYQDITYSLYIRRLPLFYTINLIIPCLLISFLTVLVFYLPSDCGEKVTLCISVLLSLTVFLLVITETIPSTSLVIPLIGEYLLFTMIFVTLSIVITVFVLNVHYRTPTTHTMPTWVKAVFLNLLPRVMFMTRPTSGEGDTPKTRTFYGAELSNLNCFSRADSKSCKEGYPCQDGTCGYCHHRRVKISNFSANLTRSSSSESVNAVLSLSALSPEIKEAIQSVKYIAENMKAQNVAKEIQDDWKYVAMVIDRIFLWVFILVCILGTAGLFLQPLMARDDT
Sequence of Neuronal acetylcholine receptor; alpha3/beta4 (P12392 whole entry): as the sequence (P12392 whole entry) above
T2 sequence (O70174 31-629 partner limits assumed): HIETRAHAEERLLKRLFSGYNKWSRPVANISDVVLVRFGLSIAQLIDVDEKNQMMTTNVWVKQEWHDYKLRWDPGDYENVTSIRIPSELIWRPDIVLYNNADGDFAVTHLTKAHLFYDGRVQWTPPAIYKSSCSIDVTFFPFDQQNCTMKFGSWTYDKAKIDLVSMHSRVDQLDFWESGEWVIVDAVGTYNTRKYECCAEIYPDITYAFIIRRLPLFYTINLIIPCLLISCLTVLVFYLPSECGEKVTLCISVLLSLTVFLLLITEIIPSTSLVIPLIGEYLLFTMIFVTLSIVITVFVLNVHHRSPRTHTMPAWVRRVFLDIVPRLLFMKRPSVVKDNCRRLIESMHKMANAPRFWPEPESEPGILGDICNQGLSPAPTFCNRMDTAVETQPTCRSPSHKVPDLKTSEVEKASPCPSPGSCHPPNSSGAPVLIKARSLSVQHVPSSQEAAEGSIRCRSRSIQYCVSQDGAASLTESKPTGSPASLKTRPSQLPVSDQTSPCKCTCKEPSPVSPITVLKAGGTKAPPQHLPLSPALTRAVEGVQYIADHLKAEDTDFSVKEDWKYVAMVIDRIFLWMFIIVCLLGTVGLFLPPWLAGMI
T2 sequence (Q9ERK7 26-501 limits assumed): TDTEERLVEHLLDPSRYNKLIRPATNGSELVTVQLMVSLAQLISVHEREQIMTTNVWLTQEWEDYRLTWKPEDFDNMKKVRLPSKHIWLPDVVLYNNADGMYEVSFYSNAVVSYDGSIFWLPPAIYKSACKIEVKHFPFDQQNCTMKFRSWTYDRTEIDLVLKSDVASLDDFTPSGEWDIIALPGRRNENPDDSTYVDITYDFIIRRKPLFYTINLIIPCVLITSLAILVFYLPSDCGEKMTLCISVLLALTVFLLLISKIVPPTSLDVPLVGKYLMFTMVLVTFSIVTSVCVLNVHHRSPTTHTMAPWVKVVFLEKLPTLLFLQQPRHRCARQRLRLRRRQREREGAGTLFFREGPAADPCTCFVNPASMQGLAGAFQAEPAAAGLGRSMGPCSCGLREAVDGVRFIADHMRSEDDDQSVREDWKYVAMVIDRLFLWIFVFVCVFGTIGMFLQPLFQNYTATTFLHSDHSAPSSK
Sequence of Neuronal acetylcholine receptor subunit alpha-4/beta-2 (Q9ERK7 whole entry): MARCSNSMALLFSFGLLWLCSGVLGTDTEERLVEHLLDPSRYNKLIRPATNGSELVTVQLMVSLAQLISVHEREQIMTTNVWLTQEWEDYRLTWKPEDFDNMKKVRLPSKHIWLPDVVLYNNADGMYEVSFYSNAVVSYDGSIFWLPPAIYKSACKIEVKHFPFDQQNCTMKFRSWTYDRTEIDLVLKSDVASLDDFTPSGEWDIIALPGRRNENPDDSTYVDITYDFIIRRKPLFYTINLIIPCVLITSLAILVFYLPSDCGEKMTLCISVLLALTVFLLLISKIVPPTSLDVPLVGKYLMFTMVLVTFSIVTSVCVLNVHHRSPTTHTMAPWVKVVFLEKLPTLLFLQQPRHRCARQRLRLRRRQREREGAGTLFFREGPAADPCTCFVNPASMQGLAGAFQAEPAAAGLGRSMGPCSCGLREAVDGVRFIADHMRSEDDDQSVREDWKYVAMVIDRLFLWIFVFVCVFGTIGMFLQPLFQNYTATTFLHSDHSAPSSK
Sequence of Neuronal acetylcholine receptor subunit alpha-4/beta-2 (O70174 whole entry): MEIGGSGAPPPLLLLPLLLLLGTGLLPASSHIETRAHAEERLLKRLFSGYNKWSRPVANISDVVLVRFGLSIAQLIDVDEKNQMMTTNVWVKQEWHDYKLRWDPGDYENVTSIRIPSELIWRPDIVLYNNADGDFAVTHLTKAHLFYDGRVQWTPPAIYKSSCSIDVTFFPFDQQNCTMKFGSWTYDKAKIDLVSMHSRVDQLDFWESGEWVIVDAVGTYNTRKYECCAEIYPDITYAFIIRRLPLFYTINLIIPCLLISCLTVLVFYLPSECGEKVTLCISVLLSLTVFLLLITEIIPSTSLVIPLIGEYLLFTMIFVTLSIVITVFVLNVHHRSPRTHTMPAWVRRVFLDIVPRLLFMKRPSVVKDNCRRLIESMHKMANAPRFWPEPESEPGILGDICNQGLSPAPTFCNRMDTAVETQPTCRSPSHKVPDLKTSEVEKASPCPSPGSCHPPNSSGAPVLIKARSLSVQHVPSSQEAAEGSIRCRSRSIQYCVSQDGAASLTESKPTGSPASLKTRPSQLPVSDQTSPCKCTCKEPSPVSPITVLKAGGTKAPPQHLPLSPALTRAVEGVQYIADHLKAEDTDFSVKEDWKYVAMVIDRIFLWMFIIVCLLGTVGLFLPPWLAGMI

As to `CN(C)C(=O)OCCC(CCCCc1ccccc1)N(C)C` (stereo not drawn), the Ki amounted to 11 µM in [1] (read-out: Ki), 4.4 µM in [3] and 1.1 µM in assay [5]. The outcome in assay [2] and in assay [4] was Active.
Regarding `CNC(=O)OCCC(CCCCc1ccccc1)N(C)C` (stereo not drawn), the Ki turned out to be 100 µM in assay [1] (read-out: Ki), 30 µM in assay [3] and 3.6 µM in [5]. The result in [2] and in assay [4] was Active.
In the case of `CC(CCOC(=O)N(C)C)N(C)CCCc1ccccc1` (stereo not drawn), the pKi in assay [1] and in assay [3] was below 3 in each case. Besides, the Ki in assay [1] (read-out: Ki) is above 1000 µM; in [3], above 1000 µM; in [5], 300 µM.
Consider `CN1[C@@H](CC(=O)c2ccccc2)CCC[C@H]1C[C@H](O)c1ccccc1` [LOBELINE], for which, in [6], the Kd was 0.013 µM and the pKd is listed as 7.9.
With `c1ccc(CCN2CCCN(c3cccnc3)CC2)cc1`, the results for the Ki in [1] (read-out: Ki), in [3] and in assay [5] were 3.4 µM, 2.4 µM and 0.11 µM, respectively.
Take `c1ccc(CCCN2CCN(c3cccnc3)CC2)cc1`: the Ki worked out at 20 µM in [1] (read-out: Ki), 3.5 µM in assay [3] and 0.49 µM in assay [5]. Further, the result in [2] and in assay [4] was Active.
For the compound `CNC(=O)OCCC(CCCCCc1ccccc1)N(C)C` (stereo not drawn), the Ki in assay [1] (read-out: Ki) was 50 µM; in assay [3], 4.5 µM; in assay [5] it was 2.7 µM.
As for `c1ccc(CN2CCCN(c3cccnc3)CC2)cc1`, the Ki in [1] (read-out: Ki) is 2.6 µM; in [3], 3.4 µM; in assay [5] it was 0.104 µM. The EC50 in [7] was 1.8 µM; in [9] it was 7.9 µM. The compound also displayed an Rmax in assay [8] of 6. Besides, in assay [6], the Kd was above 1 µM. In addition, the pKd in assay [6] is on record as below 6.
For `Brc1cccc(CCN2CCCN(c3cccnc3)CC2)c1`, the Ki in [1] (read-out: Ki) was found to be 0.78 µM; in assay [3] it was 1.9 µM; in assay [5], 0.13 µM.
On to `CNC(=O)OCCC(C)N(C)CCCc1ccccc1` (stereo not drawn), for which the pKi in assay [1] and in assay [3] was below 3 each time. The Ki in assay [1] (read-out: Ki) was above 1000 µM; in [3] it was above 1000 µM; in assay [5] it was 50 µM.
The compound `c1cncc(N2CCCNCC2)c1` came in with a Ki in assay [10] of 0.00072 µM.
Turning to `CN(C)C(=O)OCCC(COc1ccc(F)cc1)N(C)C` (stereo not drawn), the figures for the Ki in [1] (read-out: Ki), in [3] and in assay [5] were 300 µM, 100 µM and 500 µM, respectively.
On to `c1ccc(CCCN2CCCN(c3cccnc3)CC2)cc1`, for which the Ki in [1] (read-out: Ki) was 3.8 µM; in [3] it was 3.8 µM; in [5], 0.082 µM. Besides, in assay [6], the Kd was above 1 µM. The pKd in assay [6] was below 6.
With `C(=C\N1CCCN(c2cccnc2)CC1)/c1ccccc1`, the Ki in [1] (read-out: Ki) was 2.9 µM; in [3], 1.6 µM; in [5], 0.099 µM. In addition, in assay [11], the inhibition entry is “inactive”. For the same compound, the IC50 in assay [12] was 1.1 µM.
For `c1ccc(CN2CCN(c3cccnc3)CC2)cc1`, the Ki in [1] (read-out: Ki) was above 300 µM; in assay [1] (read-out: pKi (converted)), above 316 µM; in assay [3], 100 µM; in [5], 9.6 µM.
As for `CN(C)C(=O)OCCC(COc1ccccn1)N(C)C` (stereo not drawn), the Ki turned out to be 300 µM in assay [1] (read-out: Ki), 300 µM in assay [3] and 100 µM in assay [5].
In the case of `CN(C)C(=O)OCCC(CCC(O)c1ccccc1)N(C)C` (stereo not drawn), the Ki is 5.9 µM in assay [1] (read-out: Ki), 6.03 µM in [1] (read-out: pKi (converted)), 6.7 µM in [3] and 30 µM in [5].
Regarding `CNC(=O)OCCC(C)N(C)CC(O)c1ccccc1` (stereo not drawn), the figures for the Ki in [1] (read-out: Ki), in assay [3] and in assay [5] were 1000 µM, 300 µM and 300 µM, respectively.
On to `CNC(=O)OCCC(C)N(C)CCc1ccccc1` (stereo not drawn), for which the Ki in assay [1] (read-out: Ki) amounted to 300 µM; in assay [3], 300 µM; in [5] it was 30 µM.
In the case of `CNC(=O)OCCC(CCC(O)c1ccccc1)N(C)C` (stereo not drawn), the Ki is above 300 µM in [1] (read-out: Ki), above 316 µM in assay [1] (read-out: pKi (converted)), 100 µM in assay [3] and 100 µM in assay [5].
Regarding `CN(C)C(CCCCc1ccccc1)CCOc1nccn1C` (stereo not drawn), the Ki in [1] (read-out: Ki) amounted to 8.3 µM; in assay [3], 3.7 µM; in [5], 0.76 µM. Besides, the result in assay [13] was Active.
Consider `CC(CCOC(=O)N(C)C)N(C)CC(O)Cc1ccccc1` (stereo not drawn), for which the pKi in assay [1] is below 3. The Ki in assay [1] (read-out: Ki) was above 1000 µM; in assay [3] it was 100 µM; in assay [5] it was 500 µM.
In the case of `CN(C)C(=O)OCCC(CCCc1ccccc1)N(C)C` (stereo not drawn), the figures for the Ki in assay [1] (read-out: Ki), in assay [3] and in assay [5] were 13 µM, 4.9 µM and 1.9 µM, respectively. For the same compound, the outcome in assay [2] and in [4] was Active.
As for `CNC(=O)OCCC(C)N(C)Cc1ccccc1` (stereo not drawn), the Ki in assay [1] (read-out: Ki), in [3] and in assay [5] was 300 µM throughout.
As for `c1ccc(CCN2CCN(c3cccnc3)CC2)cc1`, the Ki was determined as 8.2 µM in assay [1] (read-out: Ki), 8.9 µM in assay [3] and 0.56 µM in assay [5]. Besides, the outcome in [2] and in assay [14] was Active.
Consider `CNC(=O)OCCC(CCCc1ccccc1)N(C)C` (stereo not drawn), for which the Ki came out at 100 µM in [1] (read-out: Ki), 30 µM in assay [3] and 11 µM in assay [5]. The result in assay [2] and in assay [4] was Active.
On to `Brc1ccc(N2CCCN(CCCc3ccccc3)CC2)cn1`, for which the Ki in assay [1] (read-out: Ki) is 2.2 µM; in assay [3], 1.5 µM; in assay [5], 0.82 µM.
